We go through 14 compounds from paper PMC12573768 (RSC Advances, 2025).

Read-outs that look alike come from different tables or passages of the source.

In general, IC50 refers to the concentration needed to halve the response being measured.

Series [1] has as its system fructosamine formation in BSA-fructose model. As to the kind of experiment: Fructosamine inhibition, NBT assay, BSA-fructose model. The series is classed as biochemical. To be noted: 50 °C 24 hours. Put shortly:
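Test compound and BSA-fructose solution mixed 1:1 and incubated at 50 °C for 24 h, with aminoguanidine as positive control. Incubated mixture was treated with 300 μM NBT in 0.1 M sodium carbonate, pH 10.6, at 37 °C for 15 min, then absorbance read at 530 nm. Inhibition was calculated with control and sample blanks. Run in triplicate; mean ± SEM.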

Series [2] relates to AGEs formation in BSA-fructose model. As to the kind of experiment: AGEs inhibition, fluorescence, BSA-fructose model. The class given is biochemical. The note with it: 50 °C 24 hours. The gist of the method:
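Test compound and BSA-fructose solution mixed 1:1 and incubated at 50 °C for 24 h, with aminoguanidine as positive control. An aliquot of the mixture was diluted fivefold and fluorescence read at excitation 375 nm and emission 440 nm. Inhibition was calculated from control, control blank, sample and sample blank intensities. Run in triplicate; IC50 derived; mean ± SEM.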

Series [3] in a line: Free radical scavenging activity. The note with it: for IC50: read-out: (IC50 ± SEM) Antioxidant activity (DPPH radical). The gist of the method: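 Test compound in DMSO mixed with 0.2 mM DPPH in 95% methanol (1:3 by volume) and held 1 h in the dark at room temperature. Absorbance read at 517 nm; scavenging calculated relative to control, with ascorbic acid as reference. IC50 from non-linear regression; triplicate; mean ± SEM.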
A general note: DPPH is a stable violet radical that fades when it is reduced.

The target in series [4] is T1, α-glucosidase (Saccharomyces cerevisiae, UniProt P53341). As to the kind of experiment: α-Glucosidase inhibitory activity. The class given is biochemical.
T1 sequence (P53341 whole entry): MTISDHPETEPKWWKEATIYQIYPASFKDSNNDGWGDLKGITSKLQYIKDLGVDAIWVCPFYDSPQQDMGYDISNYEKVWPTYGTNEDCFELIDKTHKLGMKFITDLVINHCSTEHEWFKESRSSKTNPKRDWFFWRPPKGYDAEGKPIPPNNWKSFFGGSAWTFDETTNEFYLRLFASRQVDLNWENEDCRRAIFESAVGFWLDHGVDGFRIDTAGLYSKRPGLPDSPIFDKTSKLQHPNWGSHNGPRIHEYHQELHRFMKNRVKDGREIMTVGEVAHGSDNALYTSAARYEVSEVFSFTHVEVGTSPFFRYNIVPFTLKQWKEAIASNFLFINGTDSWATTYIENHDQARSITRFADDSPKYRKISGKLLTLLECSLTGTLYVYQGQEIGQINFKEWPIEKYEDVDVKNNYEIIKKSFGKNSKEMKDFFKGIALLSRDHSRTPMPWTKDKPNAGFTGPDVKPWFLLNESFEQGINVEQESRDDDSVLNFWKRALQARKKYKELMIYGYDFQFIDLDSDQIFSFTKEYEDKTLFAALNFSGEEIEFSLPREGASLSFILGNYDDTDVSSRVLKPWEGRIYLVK
The target of series [5] is T2, porcine pancreatic α-amylase (Sus scrofa, UniProt P00690).
T2 sequence (P00690 16-511): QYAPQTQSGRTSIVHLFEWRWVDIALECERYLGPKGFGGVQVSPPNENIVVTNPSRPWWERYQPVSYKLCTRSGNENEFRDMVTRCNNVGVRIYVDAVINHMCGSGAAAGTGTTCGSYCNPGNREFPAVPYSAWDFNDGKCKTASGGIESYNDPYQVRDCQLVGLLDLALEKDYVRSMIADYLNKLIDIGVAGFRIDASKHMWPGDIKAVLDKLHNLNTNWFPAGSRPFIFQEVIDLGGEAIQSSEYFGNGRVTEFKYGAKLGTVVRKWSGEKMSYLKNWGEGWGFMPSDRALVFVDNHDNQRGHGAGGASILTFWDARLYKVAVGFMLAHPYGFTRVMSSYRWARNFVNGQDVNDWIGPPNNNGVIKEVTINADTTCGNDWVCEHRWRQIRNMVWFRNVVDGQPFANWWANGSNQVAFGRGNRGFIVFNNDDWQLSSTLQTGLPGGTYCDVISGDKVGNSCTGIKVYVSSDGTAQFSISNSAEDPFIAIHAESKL
As to the kind of experiment: α-Amylase inhibitory activity. The class given is biochemical.

The subject of another series is 3T3-L1 cells. Nature of the series: MTT cytotoxicity assay. To be noted: 3T3-L1, up to 50 μM, 12 hours. The series is classed as cell-based. Put shortly: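 3T3-L1 cells grown in DMEM with 10% FBS, 1% penicillin–streptomycin and 0.2% amphotericin at 37 °C, 5% CO2. Seeded at 2.0 × 10^4 cells/well overnight, PBS-washed, then exposed to test compound (0–50 μM in DMEM) for 12 h. After washing, 0.05% MTT in DMEM for 3 h; formazan dissolved in DMSO and read at 590 nm (reference 620 nm). IC50 by non-linear regression; triplicate.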
A general note: Tetrazolium assays rely on reduction of a dye to a coloured formazan, in cell work by metabolically active cells.

The nature of series [6]: Stability under physiological conditions. The series is classed as physicochemical. The note with it: 200 μM, 1X PBS pH 7.4, 37 °C, 10 days. Put shortly:
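Test compound at 200 μM in 1X PBS, pH 7.4, incubated at 37 °C. A sample taken immediately was extracted three times with ethyl acetate, evaporated and stored at −20 °C; a second sample was extracted likewise after 10 days. Both residues were analysed by LC-MS on a C18 column.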

For series [7] the following is noted: in vivo study by Wang et al. ref 55; cited from earlier work.
In the next series the test system is Caco-2 monolayer. The note with it: Caco-2 cell model ref 55; cited from earlier work.
In the next series the test system is C57BL/KsJ-db/db mice. To be noted: Jung et al. ref 52; cited from earlier work.
For series [8] the following is noted: cited from earlier work; for Stability improvement compared to ester form: rat plasma, Yang et al. ref 58.
A further series addresses T3, α-amylase (Sus scrofa, UniProt P00690).
T3 sequence (P00690 16-511): T2 sequence (P00690 16-511)
To be noted: vs EGCG, Liu et al. ref 37; cited from earlier work.

Series [9] concerns the target T1, α-glucosidase. To be noted: vs EGCG, Liu et al. ref 37; cited from earlier work.

For `N=C(N)NN` [AG, Aminoguanidine, reference compound], the “Inhibition of fructosamine formation” value in [1] (5 mM) is 9%; in series [1] (10 mM), 30%. In addition, the “Inhibition of AGEs” value was found to be 43% in [2] (5 mM) and 70% in series [2] (10 mM).

As for `C[C@H]1O[C@H](O[C@H]2[C@H](O)[C@@H](O)[C@@H](O[C@H]3[C@H](O)[C@@H](O)C(O)O[C@@H]3CO)O[C@@H]2CO)[C@H](O)[C@@H](O)[C@@H]1N[C@H]1C=C(CO)[C@@H](O)[C@H](O)[C@H]1O` (stereo partly shown) [Acarbose, reference compound], the “(IC50 ± SEM) Antioxidant activity (DPPH radical)” value in series [3] (mean ± SEM, triplicate) is “No activity”.

As for `CCCCNC(=O)/C=C/c1ccc(O)c(O)c1` [CA4, (E)-3-(3,4-Dihydroxyphenyl)-N-butylacrylamide], the IC50 at α-glucosidase [4] is 38 ± 1.57 µM; in series [5], more than 500 µM; in series [3] (mean ± SEM, triplicate) it was 20.8 ± 0.45 µM.

Regarding `CCCCCCNC(=O)/C=C/c1ccc(O)c(O)c1` [CA6, (E)-3-(3,4-Dihydroxyphenyl)-N-hexylacrylamide], the IC50 is 51.5 ± 2.36 µM against α-glucosidase [4]; more than 500 µM in series [5]; 23.7 ± 0.59 µM in series [3] (mean ± SEM, triplicate).

Take `CCCCCCCCNC(=O)/C=C/c1ccc(O)c(O)c1` [CA8, (E)-3-(3,4-Dihydroxyphenyl)-N-octylacrylamide]: the IC50 on α-glucosidase [4] is 13.7 ± 0.44 µM; in series [5] it was more than 500 µM; in series [3] (mean ± SEM, triplicate) it was 24.3 ± 0.58 µM.

As for `CCCCCCCCCCNC(=O)/C=C/c1ccc(O)c(O)c1` [CA10, (E)-3-(3,4-Dihydroxyphenyl)-N-decylacrylamide], the IC50 is 19.1 ± 0.64 µM against α-glucosidase [4]; more than 500 µM in series [5]; 23.4 ± 0.77 µM in [3] (mean ± SEM, triplicate).

On to `CCCCCCCCCCCCNC(=O)/C=C/c1ccc(O)c(O)c1` [CA12, (E)-3-(3,4-Dihydroxyphenyl)-N-dodecylacrylamide], for which the concentration for half-maximal inhibition (IC50) against α-glucosidase [4] is 17.4 ± 0.87 µM; in series [5], 72.8 ± 1.83 µM; in series [3] (mean ± SEM, triplicate), 16.4 ± 0.48 µM.

For the compound `CCCCCCCCCCCCCCNC(=O)/C=C/c1ccc(O)c(O)c1` [CA14, (E)-3-(3,4-Dihydroxyphenyl)-N-tetradecylacrylamide], the IC50 turned out to be 1.94 ± 0.06 µM at α-glucosidase [4]; 27 ± 0.83 µM in series [5]; 14 ± 0.38 µM in series [3] (mean ± SEM, triplicate). The “α-Glucosidase inhibition potency relative to parent CA” value on α-glucosidase [4] (ratio of IC50 values, vs CA) is listed as 6392 times. The “α-Glucosidase inhibition potency relative to acarbose” value on α-glucosidase [4] (ratio of IC50 values, vs acarbose) was 113 times. In series [3] (ratio of DPPH IC50 values, vs 15c), the “Antioxidant activity relative to 15c” value was 1.2 fold. Moreover, in series [3] (ratio of DPPH IC50 values, vs CA), the “Antioxidant activity relative to CA” value is 2.5 times. Besides, the “Antioxidant activity relative to Vitamin C” value in series [3] (ratio of DPPH IC50 values, vs Vitamin C) stood at 2.3 fold. Moreover, the results for the “Inhibition of fructosamine formation” value in [1] (5 mM) and in series [1] (10 mM) were 33% and 70%, respectively. Further, the entries for the “Inhibition of AGEs” value in series [2] (5 mM) and in series [2] (10 mM) were 44% and 79%, respectively. Further, the “Cytotoxicity (cell viability, MTT)” value in the series with 3T3-L1 cells is given as “no significant cytotoxicity”. For the same compound, the “Stability under physiological conditions (degradation by LC-MS)” value in series [6] is listed as “did not exhibit any degradation”.

In the case of `CCCCCCCCCCCCCCCCNC(=O)/C=C/c1ccc(O)c(O)c1` [CA16, (E)-3-(3,4-Dihydroxyphenyl)-N-hexadecylacrylamide], the IC50 is 24.8 ± 0.46 µM on α-glucosidase [4]; 58.4 ± 2.68 µM in series [5]; 15.1 ± 0.3 µM in series [3] (mean ± SEM, triplicate).

For the compound `O=C(O)/C=C/c1ccc(O)c(O)c1` [CA, Caffeic acid], in series [3] (mean ± SEM, triplicate), the IC50 turned out to be 34.3 ± 0.52 µM. In [7], the Bioavailability is reported as 14.70%. Further, in the series on Caco-2 monolayer, the Caco-2 monolayer permeability entry is “poor”. Further, the “Blood glucose lowering effect” value with C57BL/KsJ-db/db mice is listed as “significant blood glucose lowering effect”.

Take `O=C(/C=C/c1ccc(O)c(O)c1)NCCc1ccccc1` [CAPA, caffeic acid phenethyl amide]: the “Stability improvement compared to ester form” value is 118 fold in [8] (25 °C) and 77 fold in series [8] (37 °C).

In the case of `O=C(/C=C/c1ccc(O)c(O)c1)OCCc1ccccc1` [CAPE, caffeic acid phenethyl ester], the “Stability in rat plasma” value in series [8] (esterases ref 57) is recorded as “rapid decomposition”.

For `O=C1O[C@H]([C@@H](O)CO)C(O)=C1O` [Vitamin C, L-ascorbic acid, reference compound], at α-glucosidase [4] (mean ± SEM, triplicate), the “(IC50 ± SEM) α-Glucosidase inhibition” value is “No activity”. The “(IC50 ± SEM) α-Amylase inhibition” value in [5] (mean ± SEM, triplicate) is “No activity”. The IC50 in [3] (mean ± SEM, triplicate) is 32.7 ± 0.47 µM.

In the case of EGCG palmitate, the “α-Amylase inhibition better than EGCG” value at α-amylase was 4.5 times. On α-glucosidase [9], the “α-Glucosidase inhibition better than EGCG” value is on record as 52 times.
